The list is not random: actives were taken first. Their share in the collection is about 2.1%.
ARNT TACC3 PPI: disrupts binding between human ARNT and TACC3 | AlphaScreen His-ARNT PAS-B/GST-TACC3 binding, luminescence; TACC3 fragment carries E629A point mutation | AID 623870 | 0.66% of 390,000 active | Q9Y6A5 | inhibition, % at 9.99 µM;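 active means mean inhibition of replicates at least 50% and at least half of replicates each reaching 50%; inconclusive means half or more replicates reach 50% but mean below 50%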
FGF22 binding: shifts melting point of recombinant human FGF22; Q9HCT0; recombinant FGF22 thermal shift, SYPRO orange fluorescence; percent of sucrose octasulfate shift, DMSO zero; activity (Tm shift, normalised), % at 9.99 µM; 1.5% of 340,000 active;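 active means mean Tm shift, scaled 0 neutral to 100 positive control, at about 1.3% or above, every replicate too, limit read from the data; inconclusive means no clear call, values can overlap the other calls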
FN deposit inh: fibronectin deposition inhibition; AH1F fibroblasts, Alexa488-fibronectin deposition fluorescence, overnight; inhibition, % at 12.6 µM; 0.086% of 350,000 active;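 active means mean inhibition across replicates of 30% or more, regardless of how many single replicates reach that level; inconclusive means mean under 30% yet at least half of replicates reach 30%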
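Material: AH1F fibroblasts assembling fluorescent fibronectin matrix; amount: 10000 AH1F cells/well; medium: DMEM, 2% serum; reagent: Alexa488-fibronectin, 24 nM final in well; dosing: single compound dose, delivered by pin transfer; incubation: 1 h adhesion, overnight exposure; detection: fluorescence after three HBSS washes, excitation 485 nm, emission 525 nm; measure: fibronectin deposition inhibition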
ERp5 inh: ERp5 (human) disulfide isomerase inhibition | Q15084 | ERp5 insulin aggregation, absorbance 650 nm, 90 min | inhibition, % at 9.99 µM | 0.05% of 350,000 active | AID 651711;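 active means mean replicate inhibition above about 25%, with every replicate also reaching it, limit read from the data, passing the limit was not always enough; inconclusive means only one of those two criteria met; inactive means neither criterion met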
AF4-AF9 inh: inhibitors of human MLL-AF4/AF9 interaction; AlphaScreen, biotin-AF4 peptide binding to FLAG-AF9; inhibition, % at 10 µM; 0.47% of 350,000 active; AID 651704;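 active means every replicate reaching a set inhibition limit, whatever the replicate mean, cut at about 25% in these data; inconclusive means mean inhibition reaches that limit but some replicates miss it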
PDI turbidity: PDI (human) enzyme inhibition | 0.052% of 350,000 active | PDI insulin aggregation turbidity, A650, 90 min | inhibition, % at 10 µM;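 active means mean inhibition across replicates of 30% or more, whatever share of single replicates reach that level; inconclusive means mean inhibition below 30% while every single replicate reaches 30%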
Target sequence (P07237 whole entry, looked up): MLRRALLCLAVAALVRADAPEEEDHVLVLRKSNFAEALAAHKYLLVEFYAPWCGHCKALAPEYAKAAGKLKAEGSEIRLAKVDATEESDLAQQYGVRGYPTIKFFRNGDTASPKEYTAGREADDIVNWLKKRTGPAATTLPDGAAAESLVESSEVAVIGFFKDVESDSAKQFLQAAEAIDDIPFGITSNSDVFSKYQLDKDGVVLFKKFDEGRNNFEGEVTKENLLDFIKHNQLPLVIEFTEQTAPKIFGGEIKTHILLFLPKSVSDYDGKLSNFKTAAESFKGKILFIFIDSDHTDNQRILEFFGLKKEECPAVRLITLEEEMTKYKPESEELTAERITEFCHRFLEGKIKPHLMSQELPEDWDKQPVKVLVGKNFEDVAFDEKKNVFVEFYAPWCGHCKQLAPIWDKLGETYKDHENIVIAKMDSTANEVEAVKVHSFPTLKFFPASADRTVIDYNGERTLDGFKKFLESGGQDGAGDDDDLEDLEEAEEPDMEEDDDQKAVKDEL
Of the large screens only hits and unclear results are named; the others gave an inactive call.

CN(C)c1ccc(C(=S)N2CCNCC2)cc1	none (no result: FGF22 binding, ERp5 inh, AF4-AF9 inh)
CCCCN(CC)CCCNC(=S)Nc1ccc2nc(N3CCN(C)CC3)cc(C)c2c1	AF4-AF9 inh 25.5
COc1cc([N+](=O)[O-])cc(/C=N/NC(=O)Cn2cncn2)c1O	ARNT TACC3 PPI 61.3
C[C@H](CO)N1C[C@H](C)[C@@H](CN(C)C(=O)Nc2ccc3c(c2)OCO3)Oc2ccc(NC(=O)Cc3cn(C)c4ccccc34)cc2C1=O	none (no result: ARNT TACC3 PPI, FN deposit inh, PDI turbidity)
CCN(CC)c1ccc(NC(=S)NC(=O)C2CCC2)cc1	AF4-AF9 inh 26 (no result: FN deposit inh)
CC(=NNC(=S)N1CCN(c2ccccn2)CC1)c1ccccn1	none
NC(=S)NN=C1CCCCCCCCCC1	ARNT TACC3 PPI 33
C#CCOCCOCCOCCNc1nc(N2CCN(C(=O)[C@H](CCCCN)n3cc(CN)nn3)CC2)nc(N2CCN(C(=O)[C@H](CCC(=O)O)n3cc([C@@H](N)[C@H](C)CC)nn3)CC2)n1	none
O=C(Nc1ccccc1)N1CCCCN2[C@H](CO)[C@H](c3ccc(C4=CCCCC4)cc3)[C@@H]2C1	none (no result: FN deposit inh, PDI turbidity)
O=C(Nc1cccc(F)c1)/C(=C\c1cccnc1)NC(=O)c1ccco1	FGF22 binding 44 (no result: ARNT TACC3 PPI)
NS(=O)(=O)c1ccc(NC(=O)COC(=O)C2CCCCC2)cc1	FGF22 binding 44 (no result: ARNT TACC3 PPI)
Cc1noc(C)c1NC(=O)Nc1ccc2c(c1)C(=O)N([C@H](C)CO)C[C@@H](C)[C@H](CN(C)C(=O)Nc1ccc(F)cc1)OCCCC[C@H](C)O2	none (no result: ARNT TACC3 PPI, PDI turbidity)
COCC(=O)Nc1ccc2c(c1)C(=O)N(C)C[C@@H](OC)[C@H](C)CN(C)[C@H](C)CO2	none (no result: FGF22 binding, PDI turbidity)
Cc1ccc(S(=O)(=O)Nc2ccc3c(c2)C(=O)N([C@H](C)CO)C[C@@H](C)[C@@H](CN(C)C(=O)Nc2c(C)noc2C)OCCCC[C@@H](C)O3)cc1	none (no result: PDI turbidity)
Cc1noc(C)c1S(=O)(=O)N(C)C[C@@H]1OCCCC[C@@H](C)Oc2ccc(NS(=O)(=O)c3ccc(Cl)cc3)cc2C(=O)N([C@@H](C)CO)C[C@@H]1C	none (no result: FN deposit inh, PDI turbidity)
CN(C)S(=O)(=O)c1ccc(N=Cc2c(C(F)(F)F)[nH]n(C)c2=O)cc1	FGF22 binding 44
O=C(CNC(=O)C1CC1)Nc1ccc(F)c(F)c1F	FGF22 binding 43
Cc1ccc(Nc2n[nH]c(=S)s2)cc1	none (no result: ARNT TACC3 PPI)
O=C(COC(=O)c1cccnc1Cl)c1ccc(F)cc1	FGF22 binding 43
O=C(Nc1cccc(F)c1)N1CCCCN2[C@H](CO)[C@@H](c3ccc(C#Cc4ccccc4)cc3)[C@H]2C1	none (no result: FN deposit inh, PDI turbidity)
CS(=O)(=O)c1ccccc1-c1nnc(NC(=O)Cc2ccccc2)o1	ARNT TACC3 PPI 62
O=C1/C(=C/c2cccc(O)c2)SC(=S)N1CC1CCCO1 (stereo not given)	none
CCc1cccc(NC(=O)CCCN2C(=O)NC(C)(C)C2=O)c1	none (no result: ARNT TACC3 PPI)
N#C[C@H]1[C@@H](c2ccccc2C2=CCCC2)[C@@H](CO)N1C(=O)C1CCC1	none (no result: ARNT TACC3 PPI, PDI turbidity)
Cc1ccc([N+](=O)[O-])cc1S(=O)(=O)n1ccnc1C	FGF22 binding 43
CN(C)c1ccc(NC(=O)C2C3C=CC(C3)C2C(=O)O)cc1 (stereo not given)	AF4-AF9 inh 29
NS(=O)(=O)c1ccc(CCNC(=O)c2cc(-c3ccccn3)nc3ccc(Br)cc23)cc1	FGF22 binding 43 (no result: FN deposit inh)
O=C(CNC1CCCC1)Nc1ccc(N2CCCCCC2)cc1	AF4-AF9 inh 43.5
C[C@H]1CN([C@@H](C)CO)S(=O)(=O)c2ccc(-c3cccc(C#N)c3)cc2O[C@H]1CN(C)C(=O)c1ccncc1	none (no result: FN deposit inh, PDI turbidity)
O=C(CN1CCOCC1)N[C@@H]1CC[C@@H](CCNC(=O)Nc2cc(F)ccc2F)O[C@H]1CO	none (no result: PDI turbidity)
CCOC(=O)N1CCN(C(=O)C2CCN(S(=O)(=O)c3cc(OC)ccc3OC)CC2)CC1	FGF22 binding 43.0
O=C(c1cccc(Cl)c1)C1CCCN(C(=O)c2ccc3c(c2)OCO3)C1 (stereo not given)	AF4-AF9 inh 31
COc1ccc(C(=O)O)cc1S(=O)(=O)Nc1cccc(C(F)(F)F)c1	none (no result: FGF22 binding, FN deposit inh, ERp5 inh, AF4-AF9 inh)

Bioassay records deposited in PubChem by Broad Institute.
